# Source: PubChem
# ALR H2O2 inh: inhibitors of human ALR sulfhydryl oxidase, primary screen, biochemical, H2O2 detection, HRP-luminol luminescence, single point. FAD-linked sulfhydryl oxidase ALR (Homo sapiens), P55789. inhibition, % (concentration not given with the values). purified ALR, DTT oxidation. actives 3.8% (n = 290,000);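 active = mean replicate inhibition above about 79%, with every replicate also reaching it, limit read from the data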
# Target sequence (P55789 whole entry, looked up): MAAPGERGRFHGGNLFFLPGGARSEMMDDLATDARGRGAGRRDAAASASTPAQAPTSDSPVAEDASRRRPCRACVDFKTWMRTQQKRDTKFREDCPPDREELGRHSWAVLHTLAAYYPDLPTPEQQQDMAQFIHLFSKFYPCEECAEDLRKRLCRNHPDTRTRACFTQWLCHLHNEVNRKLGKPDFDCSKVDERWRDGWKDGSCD
# T cell HTS: modulators of CD8 T cell-vesicle binding, primary screen, mouse 2C CD8+ T cells, flow cytometry | 2C CD8+ T cell-vesicle binding; active compounds read low | response (vesicle binding), % at 7 µM | actives 0.068% (n = 330,000) | AID 2052, 2009;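 active = response, share of CD8 T cells binding vesicles, and their 90th percentile fluorescence all below set limits, cut at about 80% in these data, passing the limit was not always enough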;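 note: values below 100% mean blocked vesicle binding to the CD8+ T cells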
#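 Material: murine 2C transgenic CD8+ T lymphocytes / Also added: QL9-peptide-loaded Drosophila micro-vesicles bearing Ld, ICAM-1 and B7-1 / Schedule: binding step 1.5 h, 37 °C, antibody labelling 20 min, ice / Signal: flow cytometry, PE anti-B7-1 (FL2) versus Alexa647 anti-CD8 (FL8), PFA-fixed / Evaluation: percent CD8+ FL2 mean versus row control / Benchmarks: naked versus QL9-loaded vesicles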
# N-glyco inh: increase of ERlucT glycosylation luciferase signal, primary screen, N-linked glycosylation inhibitor project, D54 ERlucT cells, luminescence, set 2 | D54 ERlucT glycosylation luciferase reporter, 24 h; percent of 100 nM tunicamycin response | actives 0.23% (n = 360,000) | reporter increase, % at 12.5 µM;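 active = mean luciferase reporter signal, scaled so untreated is 0 and the glycosylation-blocking control 100, at or above a set limit in every replicate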;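 note: luciferase carries N-glycosylation sites so blocking glycosylation raises the light; 0% = median of neutral control wells and 100% = median of 100 nM tunicamycin wells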
# * = called active by the depositor; i = inactive; ? = inconclusive; . = no result given. The entries come from a sample that favours hits as a whole.
SMILES,ALR H2O2 inh,T cell HTS,N-glyco inh
COc1ccc(CCNCc2ccc(OCC(=O)N3CCCCC3)c(OC)c2)cc1OC,-4,72,0
Cc1c(C)[n+](=O)c(C)c(C)n1[O-],.,.,2
COC(=O)c1ccc(NC(=O)c2cc[n+]([O-])cc2)cc1,-2,181,2
CC(=O)Nc1ccc(-c2csc(NCc3ccccc3)n2)cc1,13,678,1
O=C(O)c1ccc(SCc2ccccc2)nc1,-4,776,1
COc1ccccc1-n1c(SCC(=O)Nc2cccc3ccccc23)nc(O)cc1=O,98*,309,-3
CCOC(=O)N1CCN(C(=O)/C=C/c2ccc(OC)c(OC)c2)CC1,-6,538,1
Nc1ccc(C(=O)Nc2ccccc2C(=O)O)cc1,.,290,1
Cc1ccccc1Nc1c(-c2cccnc2)nc2ccccn12,68,671,-2
O=C(NCc1cccnc1)C(=O)NCC(c1ccco1)N1CCN(c2ccc(F)cc2)CC1 (stereo not given),86*,243,0
O=c1c(-c2cc3ccccc3o2)[n+]([O-])c2ccccc2n1OCc1ccccn1,6,272,-5
O=C(CCNS(=O)(=O)c1ccc(F)c(Cl)c1)NCc1ccccc1F,.,275,2
Oc1ccc(Br)cc1CN1CCCCCCC1,99*,336,0
COc1ccc(C(=O)CSC#N)cc1OC,99*,486,26*
CC(=O)c1ccc(NC(=O)CCc2ccc(C)o2)cc1,5,486,1
Oc1[nH]c2ccccc2c1N=Nc1nc2ccccc2s1,88*,572,-13
CCOc1cc(N2CCOCC2)c(OCC)cc1NC(=O)COC(=O)c1ccc([N+](=O)[O-])o1,.,328,3
CC1(C)CC(=O)N(CC(=O)NCc2ccccc2)c2ccccc2S1(=O)=O,.,.,-1
CCCCN(C)CCCNC(=O)Cn1c(=O)sc2ccccc21,-7,69,0
COc1ccc(C(=O)Nc2c(N)nc(SCC(=O)Nc3ccc(NC(C)=O)cc3)[nH]c2=O)cc1,6,160,.
Nc1nc2nc[nH]c2c(=O)[nH]1,-19,150,8
CCN(CC)S(=O)(=O)c1ccc(C(=O)Nc2nnc(COC)o2)cc1,9,239,0
CC(C)NC(=O)CSc1nc(Cc2ccccc2)nc2ccccc12,.,161,-5
Cc1ccccc1Nc1c(-c2cccnc2)nc2ccc(Br)cn12,66,296,-3
CC(C)(C)S(=O)N1Cc2cc(C(=O)N3CCOCC3)nc(-c3cccc(Br)c3)c2[C@@H]1CCO (stereo not given in full),.,.,3
SMILES,ALR H2O2 inh,T cell HTS,N-glyco inh
COc1ccc(C(=O)Oc2ccc(/C=N/O)cc2)cc1,91*,239,0
O=C(CN1C(=O)NC2(CCCCC2)C1=O)N1CCN(S(=O)(=O)/C=C/c2ccccc2)CC1,0,424,1
COc1cccc(-c2cnc3c(NC(C)=O)cc(-c4ccc(C(=O)NC5CC5)cc4)cn23)c1,.,.,-4
C/C(=N\Nc1ccc(C(=O)O)cc1)c1ccc(Br)cc1,98*,143,-18
CC1(C)C(=O)C2(CCCCC2)C(=O)OC1c1cccc([N+](=O)[O-])c1 (stereo not given),-3,192,-1
CCC(=O)c1ccc(OCc2cn(CC(=O)c3ccc(O)cc3)nn2)cc1,.,.,2
CCOc1cc(/C=N\Nc2nc(-c3ccc(C)cc3)c(NC(C)=O)s2)ccc1O,6,163,0
Cc1nc(N)sc1-c1csc(Nc2ccccc2)n1,18,257,1
COCCn1c(SCC(=O)c2cc(C)n(C)c2C)nc2ccccc2c1=O,99*,243,2
COc1ccc(C(=O)OCC(=O)NC23CC4CC(CC(C4)C2)C3)c(OC)c1OC,-5,412,0
CCc1c(O)nc(SCC(=O)Nc2ccccc2)n(-c2ccccc2C)c1=O,.,.,3
CCCNC(=O)C1(C)CCCN(C(=O)c2ccc3sccc3c2)C1 (stereo not given),.,.,2
Cc1cc2c(Nc3ccccc3O)ncnc2s1,.,.,0
N#C/C(=C\c1ccc(O)cc1)C(=O)N1CCCC1,81*,476,4
COc1ccc(OCCC(=O)OCC(=O)NCc2ccccc2OC)cc1,3,986,2
CCOc1ccc(NC(=O)CN(C)C(=O)CCCc2nc3ccccc3c(=O)[nH]2)cc1OCC,2,323,-2
COc1ccc(C(=O)NCC(c2cccnc2)N2CCN(c3ccccc3OC)CC2)cc1OC (stereo not given),50,704,3
O=C(CC1CCCC1)N1CCCC(Nc2ccc(F)cc2)C1 (stereo not given),99*,341,1
CN(C)C(=O)c1c(-c2ccccc2)oc2ccc(O)cc12,98*,482,0
O=C(O)c1ccc(CSCc2ccco2)cc1,97*,127,0
OCCNc1nc(Nc2cccc(O)c2)nc2ccccc12,95*,379,1
COc1cc(C(=O)NS(=O)(=O)c2ccccc2C)ccc1Cc1cn(C)c2ccc(NC(=O)OC3CCCC3)cc12,97*,234,.
COc1ccc(O)c(C(=O)c2cnc3c(c2)CN(C)C(=O)N3)c1,14,232,5
COc1cc(C)ccc1S(=O)(=O)NC(=O)C1(C)CCN1C(=O)C1(c2ccc(Cl)cc2)CCC1 (stereo not given),.,.,0
CCOC(=O)Cn1nc2oc(=O)c(CCN3CCN(c4ccccc4OC)CC3)c(C)c2c1C,.,.,-1
SMILES,ALR H2O2 inh,T cell HTS,N-glyco inh
Cc1occc1-c1nnc(SCC(=O)Nc2nc(-c3ccccc3)cs2)o1,-8,405,-3
COc1c2ccccc2c(OC)c2ccccc12,-22,316,3
O=P(c1ccccc1)(c1ccccc1)c1ccccc1C(Br)Br,.,.,-4
O=S(=O)(c1ccc(N2CCC(c3ccc(Cl)cc3)=N2)cc1)N(CCO)CCO,98*,562,5
Cc1[nH]nc(-c2ccc(O)cc2O)c1Oc1ccccc1,98*,794,1
CCN(CCCNC(=O)CCc1nc(-c2ccc(OC)cc2)no1)c1cccc(C)c1,87*,281,-2
COc1ccc(N2CCC(CNC(=O)Nc3ccc(C)c(C)c3)C2)cc1 (stereo not given),15,404,1
O=Cc1[nH]c2ccccc2c1N(C(=O)CCl)c1ccc([N+](=O)[O-])cc1,99*,246,-2
COc1ccccc1NS(=O)(=O)c1ccc(C)c(C(=O)N2CCN(c3ccc(O)cc3)CC2)c1,99*,456,-4
Cc1cccc(NC(=O)CSc2nccn2Cc2ccco2)c1,?,674,0
COC(=O)/C=C(\C)N=Nc1c(O)[nH]c2ccccc12,.,676,2
CCN1CCN(CCNC(=O)CSCc2nc(-c3ccc(OC)c(OC)c3)oc2C)CC1,99*,205,1
COc1cc(/C=C(\C#N)C(=O)c2ccc(O)c(O)c2)cc(I)c1O,99*,634,3
O=C(CN1CCN(Cc2ccc(Cl)cc2)CC1)N/N=C/c1cccs1,-3,107,-2
